From ChEMBL document CHEMBL1122945, “Synthesis and antitumor activity of a series of ftorafur analogues: the effect of varying electronegativity at the 1'-position” (J Med Chem, 1985)

Experiments:
P388 [1] = experiment: Average days survival of female CDF1 mice bearing lymphocytic leukemia, when 10 E-6 tumor cells were injected intraperitoneally, dosed for 9 days at 20 mg/kg.; format: functional, Mus musculus; details: route intraperitoneal
Outline: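 P388 lymphocytic leukemia screen per NIH protocol in female CDF1 mice (~25 g), six per group. 1 × 10^6 cells injected ip on day 0. Compound given at 20 mg/kg on days 1–9. Survival of treated mice recorded and T/C calculated, with T/C above 125% taken as significant. 5-FU and fluorodeoxyuridine served as positive internal standards.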

[2] = Evaluated in vitro for the Cytotoxic activity in the L1210 cell culture screen at 1 uM Maximum cell kill in a 72-h period; format: cell-based; details: mouse, L1210 cells; read-out: Inhibition
Outline: (§1)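 Compounds were suspended or dissolved in sterile 5 mM phosphate-buffered saline, sonicated 3 min, then serially diluted. L1210 cells were kept in suspension culture in RPMI-1640 with 10% fetal calf serum, penicillin and streptomycin at 37 °C, 98% humidity, 5% CO2. Exponentially growing cells (4 × 10^5 cells/mL) were exposed to compound. Read-out was percent inhibition versus control at maximum cell kill within 72 h, N = 9.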

[3] = Evaluated in vitro for the Cytotoxic activity in the L1210 cell culture screen at 10 uM Maximum cell kill in a 72-h period; format: cell-based; details: mouse, L1210 cells; read-out: Inhibition; outline: as §1
[4] = Evaluated in vitro for the Cytotoxic activity in the L1210 cell culture screen at 100 uM Maximum cell kill in a 72-h period; format: cell-based; details: mouse, L1210 cells; read-out: Inhibition; outline: as §1
P388 [5] = experiment: Evaluated for the antitumor activity in the P388 lymphocytic leukemia in female CDF1 mice injected intraperitoneally with 10 E-6 tumor cells dosed for 9 days at 20 mg/kg; format: functional, Mus musculus; details: route intraperitoneal
Outline: (§2)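 P388 leukaemia screen run to NIH protocol in female CDF1 mice (~25 g). 1 × 10^6 cells were given ip on day 0, and compounds were dosed on days 1–9. Six mice per group, with 5-FU and fluorodeoxyuridine as positive internal standards. T/C values were calculated, and T/C above 125% counted as significant activity.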

P388 [6] = experiment: Evaluated for the antitumor activity in the P388 lymphocytic leukemia in female CDF1 mice injected intraperitoneally with 10 E-6 tumor cells dosed for 9 days at 20 mg/kg;; format: functional, Mus musculus; details: route intraperitoneal; outline: as §2
[7] = Evaluated in vitro for the Cytotoxic activity in the L1210 cell culture screen at 100 uM Maximum cell kill in a 72-h period r; format: cell-based; details: mouse, L1210 cells; read-out: Inhibition; outline: as §1
P388 [8] = experiment: Evaluated for the antitumor activity in the P388 lymphocytic leukemia in female CDF1 mice injected intraperitoneally with 10 E-6 tumor cells dosed for 9 days at 20 mg/kg; no significant activity; format: functional, Mus musculus; details: route intraperitoneal; outline: as §2

SMILES	Average survived (P388 [1]) [days]	cytotoxicity at 72 h, 1 µM [2] [%]	cytotoxicity at 72 h, 10 µM [3] [%]	cytotoxicity at 72 h, 100 µM [4] [%]	T/C (P388 [5]) [%]	T/C (P388 [6]) [%]	cytotoxicity at 72 h, 100 µM [7] [%]	T/C (P388 [8]) [%]
O=c1[nH]c(=O)n(C2CCC[S+]2[O-])cc1F (configuration not stated)	14.5	64.9	82.9	84.5	143			
O=C1CCCC1n1cc(F)c(=O)[nH]c1=O (configuration not stated)	10.5	40	49.1	65.5		103		
O=c1[nH]c(=O)n(C2CCCS2)cc1F (configuration not stated)	10.17	16.9	52.5	68.5	100			
O=c1[nH]cc(F)c(=O)[nH]1 [FLUOROURACIL]	17.6	79.8	81.2	90.3	173			
O=c1[nH]c(=O)n([C@H]2C[C@H](O)[C@@H](CO)O2)cc1F [FLOXURIDINE]	15.17				149			
O=c1[nH]c(=O)n(C2CCCO2)cc1F (configuration not stated) [TEGAFUR]	10	17.2	67.5		98		81.8	
O=c1[nH]c(=O)n(C2CCCS2(=O)=O)cc1F (configuration not stated)	12.17	59.2	85	92				119
